In ChEMBL document CHEMBL1136980, “Synthesis of novel 3-(1-(1-substituted piperidin-4-yl)-1H-1,2,3-triazol-4-yl)-1,2,4-oxadiazol-5(4H)-one as antifungal agents” (2009):
In brackets after ≈: the same amount, converted by molar mass. Activity calls are given as the source filed them. The rule behind the calls is not given here.

Key:
[1] = system: Aspergillus niger; experiment: Antifungal activity against Aspergillus niger NCIM 1196 by agar plate assay; assay type: functional
Method in brief: (§1)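 In vitro MIC determined by standard agar plate method (cup plate format). Compounds were tested in dimethyl sulfoxide, with DMSO alone as solvent control. Miconazole and fluconazole served as reference standards.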

[2] = system: Cryptococcus neoformans; experiment: Antifungal activity against Cryptococcus neoformans NCIM 576 by agar plate assay; assay type: functional; method in brief: as §1
[3] = system: Aspergillus flavus; experiment: Antifungal activity against Aspergillus flavus NCIM 539 by agar plate assay; assay type: functional; method in brief: as §1
[4] = system: Candida albicans; experiment: Antifungal activity against Candida albicans NCIM 3471 by agar plate assay; assay type: functional; method in brief: as §1
[5] = system: Fusarium oxysporum; experiment: Antifungal activity against Fusarium oxysporum NCIM 1332 by agar plate assay; assay type: functional; method in brief: as §1
[6] = system: Cryptococcus neoformans; experiment: Antifungal activity against Cryptococcus neoformans NCIM 576 at 200 ug/mL by agar plate assay; assay type: functional, organism-based
[7] = system: Candida albicans; experiment: Antifungal activity against Candida albicans NCIM 3471 at 200 ug/mL by agar plate assay; assay type: functional, organism-based
[8] = system: Aspergillus niger; experiment: Antifungal activity against Aspergillus niger NCIM 1196 at 200 ug/mL by agar plate assay; assay type: functional, organism-based
[9] = system: Aspergillus flavus; experiment: Antifungal activity against Aspergillus flavus NCIM 539 at 200 ug/mL by agar plate assay; assay type: functional, organism-based

CCN1CCC(n2cc(-c3noc(=O)[nH]3)nn2)CC1
MIC [1]: 19 µg/mL (≈ 71.9 µM) | MIC [2]: 39 µg/mL (≈ 148 µM) | MIC [3]: 19 µg/mL (≈ 71.9 µM) | MIC [4]: 37 µg/mL (≈ 140 µM) | MIC [5]: 39 µg/mL (≈ 148 µM)

CS(=O)(=O)N1CCC(n2cc(-c3noc(=O)[nH]3)nn2)CC1
MIC [1]: 10 µg/mL (≈ 31.8 µM) | MIC [2]: 27.5 µg/mL (≈ 87.5 µM) | MIC [3]: 15 µg/mL (≈ 47.7 µM) | MIC [4]: 20 µg/mL (≈ 63.6 µM) | MIC [5]: 25 µg/mL (≈ 79.5 µM)

O=c1[nH]c(-c2cn(C3CCNCC3)nn2)no1
MIC [1]: 15 µg/mL (≈ 63.5 µM) | MIC [3]: 15 µg/mL (≈ 63.5 µM) | MIC [4]: 27.5 µg/mL (≈ 116 µM) | MIC [5]: 25 µg/mL (≈ 106 µM) | Activity [6]: inactive

O=C(c1ccc(Cl)cc1)N1CCC(n2cc(-c3noc(=O)[nH]3)nn2)CC1
MIC [1]: 25 µg/mL (≈ 66.7 µM) | MIC [2]: 40 µg/mL (≈ 107 µM) | MIC [3]: 20 µg/mL (≈ 53.4 µM) | MIC [4]: 40 µg/mL (≈ 107 µM) | MIC [5]: 55 µg/mL (≈ 147 µM)

CC(C)(C)OC(=O)N1CCC(n2cc(C#N)nn2)CC1
MIC [1]: 50 µg/mL (≈ 180 µM) | Activity [7]: inactive | MIC [3]: 55 µg/mL (≈ 198 µM) | MIC [5]: 90 µg/mL (≈ 325 µM) | Activity [6]: inactive

Cc1ccc(S(=O)(=O)N2CCC(n3cc(-c4noc(=O)[nH]4)nn3)CC2)cc1
MIC [1]: 20 µg/mL (≈ 51.2 µM) | MIC [2]: 40 µg/mL (≈ 102 µM) | MIC [3]: 25 µg/mL (≈ 64 µM) | MIC [4]: 30 µg/mL (≈ 76.8 µM) | MIC [5]: 33 µg/mL (≈ 84.5 µM)

CC(=O)N1CCC(n2cc(-c3noc(=O)[nH]3)nn2)CC1
MIC [1]: 31 µg/mL (≈ 111 µM) | MIC [2]: 65 µg/mL (≈ 234 µM) | MIC [3]: 31 µg/mL (≈ 111 µM) | MIC [4]: 60 µg/mL (≈ 216 µM) | MIC [5]: 61 µg/mL (≈ 219 µM)

CN1CCC(n2cc(-c3noc(=O)[nH]3)nn2)CC1
MIC [1]: 12.5 µg/mL (≈ 49.9 µM) | MIC [2]: 60 µg/mL (≈ 240 µM) | MIC [3]: 10 µg/mL (≈ 40 µM) | MIC [4]: 20 µg/mL (≈ 79.9 µM) | MIC [5]: 25 µg/mL (≈ 99.9 µM)

CC(C)(C)OC(=O)N1CCC(n2cc(/C(N)=N/O)nn2)CC1
MIC [1]: 20 µg/mL (≈ 64.4 µM) | MIC [2]: 40 µg/mL (≈ 129 µM) | MIC [3]: 20 µg/mL (≈ 64.4 µM) | MIC [4]: 35 µg/mL (≈ 113 µM) | MIC [5]: 35 µg/mL (≈ 113 µM)

CCCC(=O)N1CCC(n2cc(-c3noc(=O)[nH]3)nn2)CC1
MIC [2]: 85 µg/mL (≈ 277 µM) | Activity [8]: inactive | MIC [4]: 90 µg/mL (≈ 294 µM) | Activity [9]: inactive | MIC [5]: 95 µg/mL (≈ 310 µM)

Clc1ccc(COC(Cn2ccnc2)c2ccc(Cl)cc2Cl)c(Cl)c1 (stereo not given) [MICONAZOLE]
MIC [1]: 12.5 µg/mL (≈ 30 µM) | MIC [2]: 25 µg/mL (≈ 60.1 µM) | MIC [3]: 12.5 µg/mL (≈ 30 µM) | MIC [4]: 25 µg/mL (≈ 60.1 µM) | MIC [5]: 25 µg/mL (≈ 60.1 µM)

CC(C)(C)OC(=O)N1CCC(n2cc(-c3noc(=O)[nH]3)nn2)CC1
MIC [1]: 20 µg/mL (≈ 59.5 µM) | MIC [3]: 15 µg/mL (≈ 44.6 µM) | MIC [4]: 30 µg/mL (≈ 89.2 µM) | MIC [5]: 25 µg/mL (≈ 74.3 µM) | Activity [6]: inactive

CC(C)(C)OC(=O)N1CCC(n2cc(C(N)=O)nn2)CC1
MIC [1]: 25 µg/mL (≈ 84.6 µM) | MIC [2]: 45 µg/mL (≈ 152 µM) | MIC [3]: 27 µg/mL (≈ 91.4 µM) | MIC [4]: 50 µg/mL (≈ 169 µM) | MIC [5]: 55 µg/mL (≈ 186 µM)

OC(Cn1cncn1)(Cn1cncn1)c1ccc(F)cc1F [FLUCONAZOLE]
MIC [1]: 10 µg/mL (≈ 32.7 µM) | MIC [2]: 5 µg/mL (≈ 16.3 µM) | MIC [3]: 5 µg/mL (≈ 16.3 µM) | MIC [4]: 5 µg/mL (≈ 16.3 µM) | MIC [5]: 5 µg/mL (≈ 16.3 µM)

CCC(=O)N1CCC(n2cc(-c3noc(=O)[nH]3)nn2)CC1
MIC [1]: 42 µg/mL (≈ 144 µM) | MIC [2]: 85 µg/mL (≈ 291 µM) | MIC [3]: 42 µg/mL (≈ 144 µM) | MIC [4]: 85 µg/mL (≈ 291 µM) | MIC [5]: 90 µg/mL (≈ 308 µM)

CCOC(=O)c1cn(C2CCN(C(=O)OC(C)(C)C)CC2)nn1
MIC [1]: 19 µg/mL (≈ 58.6 µM) | MIC [2]: 35 µg/mL (≈ 108 µM) | MIC [3]: 22 µg/mL (≈ 67.8 µM) | MIC [4]: 40 µg/mL (≈ 123 µM) | MIC [5]: 44 µg/mL (≈ 136 µM)

O=C(c1ccccc1)N1CCC(n2cc(-c3noc(=O)[nH]3)nn2)CC1
MIC [1]: 42 µg/mL (≈ 123 µM) | MIC [2]: 85 µg/mL (≈ 250 µM) | MIC [3]: 42 µg/mL (≈ 123 µM) | MIC [4]: 85 µg/mL (≈ 250 µM) | MIC [5]: 88 µg/mL (≈ 259 µM)
